From ChEMBL document CHEMBL1157401, “Anticancer activity of isoobtusilactone A from Cinnamomum kotoense: involvement of apoptosis, cell-cycle dysregulation, mitochondria regulation, and reactive oxygen species” (J Nat Prod, 2008)
The source made the active and inactive calls. The calls are words filed in the database; no cut-off is given here.

Columns and labels:
A549 [1] = test: Cytotoxicity against human A549 cells after 48 hrs by MTT assay; format: functional, cell-based; conditions: A549, 48 h
A549 [2] = test: Cytotoxicity against human A549 cells after 72 hrs by MTT assay; format: functional, cell-based; conditions: A549, 72 h
A549 [3] = test: Inhibition of invasion in human A549 cells; format: functional, cell-based
Summary of the method: (§1)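 Transwell migration with 8 µm inserts, or Matrigel-coated inserts for invasion: 5 × 10^4 A549 cells in serum-free medium placed in the upper chamber over medium with 10% FBS, 24 h at 37 °C, 5% CO2. Migrated cells stained, dye extracted and read at 560 nm. Reported as percent of control; compound tested at 1 and 10 µM, with NAC pretreatment in reversal tests.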

A549 [4] = test: Cell cycle arrest in human A549 cells assessed as accumulation at subG1 phase at 100 uM after 72 hrs; format: functional
Summary of the method: (§2)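 Flow cytometry of cell cycle: A549 (5 × 10^5 per 60 mm dish) treated next day with 50 or 100 µM for 24, 48 or 72 h. Adherent and floating cells pooled, fixed in PBS-MeOH 1:2 at 4 °C for at least 18 h, then stained 30 min in the dark with PI 50 µg/mL plus RNase A 50 µg/mL. Sub-G1 taken as the subdiploid fraction; at least three runs.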

A549 [5] = test: Inhibition of migration in human A549 cells; format: functional, cell-based; summary of the method: as §1
A549 [6] = test: Antioxidant activity in human A549 cells assessed as increase in dichlorofluorescein florescence intensity after 30 mins relative to untreated cells; format: functional, cell-based
Summary of the method: (§3)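 Intracellular ROS (H2O2/peroxide) by DCF fluorescence: A549 cells at 80% confluence exposed to 100 µM for 30 min, then 10 µM DCFH-DA 30 min in the dark, trypsinized and resuspended in PBS. Read by flow cytometry, ex 488 / em 525-550 nm. For scavenger tests, NAC (10 mM) or other agents given 30 min before compound.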

A549 [7] = test: Cell cycle arrest in human A549 cells assessed as accumulation at S phase at 100 uM after 72 hrs; format: functional; summary of the method: as §2
A549 [8] = test: Cell cycle arrest in human A549 cells assessed as accumulation at G2/M phase at 50 uM after 24 hrs; format: functional; summary of the method: as §2
A549 [9] = test: Cell cycle arrest in human A549 cells assessed as accumulation at S phase at 50 uM after 24 hrs; format: functional; summary of the method: as §2
A549 [10] = test: Decrease in mitochondrial potential in human A549 cells assessed as decrease in fluorescent intensity of rhodamine 123 staining; format: functional, cell-based
Summary of the method: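 Mitochondrial membrane potential: A549 cells with or without 100 µM for 6, 12, 18 or 24 h, then moved to serum-free medium containing 10 µM rhodamine 123 for 15 min at 37 °C. Cells collected and fluorescence read within 15 min, ex 490 / em 515 nm.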

A549 [11] = test: Induction of apoptosis in human A549 cells assessed as apoptotic nucleosome at 1 uM after 6 hrs; format: functional
Summary of the method: (§4)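 Apoptosis by cytoplasmic mono- and oligonucleosomes (nucleosome ELISA): A549 cells given 1, 10 or 100 µM for 6, 12, 18 or 24 h and lysed, then lysate assayed photometrically. Expressed relative to control; three experiments, mean ± SE, ANOVA with Dunnett's test.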

A549 [12] = test: Cytotoxicity against human A549 cells after 72 hrs by TB dye exclusion assay; format: functional, cell-based; conditions: A549, 72 h
A549 [13] = test: Antioxidant activity in human A549 cells assessed as N-acetyl-l-cysteine-induced production of H2O2; format: functional, cell-based; summary of the method: as §3
A549 [14] = test: Induction of apoptosis in human A549 cells assessed as DNA fragmentation after 24 hrs; format: functional, cell-based; summary of the method: as §4
A549 [15] = test: Cell cycle arrest in human A549 cells assessed as accumulation at G1 phase at 100 uM after 48 hrs; format: functional; summary of the method: as §2
A549 [16] = test: Cell cycle arrest in human A549 cells assessed as accumulation at S phase at 100 uM after 24 hrs; format: functional; summary of the method: as §2
A549 [17] = test: Cell cycle arrest in human A549 cells assessed as accumulation at subG1 phase at 100 uM after 48 hrs; format: functional; summary of the method: as §2
A549 [18] = test: Cell cycle arrest in human A549 cells assessed as accumulation at subG1 phase at 50 uM after 72 hrs; format: functional; summary of the method: as §2
A549 [19] = test: Cell cycle arrest in human A549 cells assessed as accumulation at G2/M phase at 100 uM after 48 hrs; format: functional; summary of the method: as §2
A549 [20] = test: Cell cycle arrest in human A549 cells assessed as accumulation at G2/M phase at 100 uM after 24 hrs; format: functional; summary of the method: as §2
A549 [21] = test: Cell cycle arrest in human A549 cells assessed as accumulation at S phase at 50 uM after 48 hrs; format: functional; summary of the method: as §2
A549 [22] = test: Cell cycle arrest in human A549 cells assessed as accumulation at G2/M phase at 100 uM after 72 hrs; format: functional; summary of the method: as §2
A549 [23] = test: Reversal of antiproliferative activity against human A549 cells in presence of N-acetyl-l-cysteine; format: functional, cell-based
Summary of the method: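 ROS-dependence of growth inhibition: A549 cells pretreated with NAC (10 mM) or L-NAME (100 µM) for 2 h, then 100 µM compound for 24 h. Proliferation read by MTT assay at OD 570 nm.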

A549 [24] = test: Cytotoxicity against human A549 cells after 48 hrs by TB dye exclusion assay; format: functional, cell-based; conditions: A549, 48 h
A549 [25] = test: Induction of apoptosis in human A549 cells assessed as apoptotic nucleosome at 1 uM after 24 hrs; format: functional; summary of the method: as §4
A549 [26] = test: Cell cycle arrest in human A549 cells assessed as accumulation at subG1 phase at 50 uM after 48 hrs; format: functional; summary of the method: as §2
A549 [27] = test: Induction of cytochrome C release in human A549 cells by ELISA; format: functional, cell-based; conditions: TDE = time-dependent effect
Summary of the method: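 Cytochrome c release: A549 cells given 100 µM or DMSO vehicle for 6, 12, 18 or 24 h at 37 °C. Cytosolic fraction taken by digitonin permeabilization and mitochondrial fraction by detergent lysis, each measured by cytochrome c ELISA. Three experiments, mean ± SE.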

SMILES: C=C1OC(=O)/C(=C/CCCCCCCCCCCCC)[C@@H]1O [ISOOBTUSILACTONE A]
- IC50 (A549 [1]): 1.95 µM
- IC50 (A549 [2]): 1.02 µM
- Activity (A549 [3]): Active
- Activity (A549 [4]): 60.25%
- Activity (A549 [5]): Active
- Activity (A549 [6]): Active
- Activity (A549 [7]): 16.24%
- Activity (A549 [8]): 17.26%
- Activity (A549 [9]): 30.81%
- Activity (A549 [10]): Active
- Activity (A549 [11]): 3.5
- IC50 (A549 [12]): 0.724 µM
- Activity (A549 [13]): Active
- Activity (A549 [14]): Active
- Activity (A549 [15]): 43.08%
- Activity (A549 [16]): 38.95%
- Activity (A549 [17]): 47.64%
- Activity (A549 [18]): 54.08%
- Activity (A549 [19]): 15.59%
- Activity (A549 [20]): 18.18%
- Activity (A549 [21]): 46.72%
- Activity (A549 [22]): 42.03%
- Activity (A549 [23]): inactive
- IC50 (A549 [24]): 0.891 µM
- Activity (A549 [25]): 16
- Activity (A549 [26]): 36.73%
- Activity (A549 [27]): tde
